The subject of assay [1] is PC-3. Description: Cytotoxicity against human PC3 cells after 48 hrs. In kind it is functional, cell-based. The settings on record: PC-3, 48 h. The method, boiled down: (§1)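 MTT viability. ATCC cells in DMEM with 10% FBS and penicillin/streptomycin at 37 °C under 5% CO2, plated at 1.2 × 10^5/mL the day before dosing. Exposed 48 h to 20−100 μM (DMSO stocks diluted in medium). Formazan dissolved in DMSO and read at 550 nm. Viability expressed as % of vehicle control, blank-subtracted. Checked by trypan blue count. PEITC as positive control. Mean ± SD, at least three experiments in duplicate.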

The test system of assay [2] is HeLa. Description: Cytotoxicity against human HeLa cells after 48 hrs. The format is functional, cell-based. The gist of the method:
as §1

Assay [3] has as its system HeLa. Description: Cytotoxicity against human HeLa cells assessed as growth inhibition at 100 uM after 48 hrs by trypan blue exclusion assay. In kind it is functional, cell-based. The gist of the method: (§2)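 Cells cultured in DMEM with 10% FBS, streptomycin and penicillin at 37 °C under 5% CO2, and plated at 1.2 × 10^5/mL one day before treatment. Single 100 μM exposure for 48 h from DMSO stock diluted in medium. Viability read by MTT at 550 nm, blank-subtracted, as % of DMSO-vehicle control. Random checks by trypan blue exclusion count.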

Assay [4] deals with PC-3. Description: Cytotoxicity against human PC3 cells assessed as growth inhibition at 100 uM after 48 hrs by trypan blue exclusion assay. In kind it is functional, cell-based. The gist of the method:
as §2

In assay [5] the target is Heat shock protein HSP 90-alpha (Homo sapiens, UniProt P07900). Description: Binding affinity to recombinant HSP90-alpha (unknown origin) by surface plasmon resonance analysis.

The source made the active and inactive calls. The calls are words filed in the database; no cut-off is given here.

Take `CC(=O)O[C@@H]1[C@H](O)[C@H]2C(C)(C)C(=O)C=C[C@]2(C)[C@H]2CC[C@]3(C)C(=CC[C@H]3c3ccoc3)[C@]12C` [NIMONOL]: the IC50 (usually the concentration needed to halve the response being measured) in the assay with PC-3 [1] is 95 µM; with HeLa [2], 77 µM. Moreover, the “growth inhibition (GI)” value with HeLa [3] and with PC-3 [4] was “Active” in each case.

Consider `COC(=O)C[C@H]1[C@]2(C)C3=C(C)[C@H](C4=CC(=O)OC4O)C[C@@H]3O[C@@H]2[C@H](O)[C@@H]2[C@]1(C)C(=O)C=C[C@@]2(C)O` (stereo partly drawn), for which the outcome in assay [5] was inactive. For the same molecule, the “growth inhibition (GI)” value in the assay with HeLa [3] and in the assay on PC-3 [4] was “inactive” each time.

Regarding `C/C=C(\C)C(=O)O[C@H]1C[C@@H](O)[C@@]2(C(=O)OC)CO[C@H]3[C@@H](O)[C@@](C)([C@]45O[C@@]4(C)[C@H]4C[C@@H]5O[C@@H]5OC=C[C@@]54O)[C@@H]4[C@@H](C(=O)OC)OC[C@@]14[C@@H]32`, the “growth inhibition (GI)” value in the assay on HeLa [3] and with PC-3 [4] was “inactive” throughout.

As for `CC(=O)O[C@@H]1[C@H](O)[C@H]2C(C)(C)C(=O)C=C[C@]2(C)[C@H]2CC[C@]3(C)C(=CC[C@H]3C3=COC(=O)C3O)[C@]12C` (relative stereo), the “growth inhibition (GI)” value in the assay on HeLa [3] and in the assay on PC-3 [4] was “inactive” each time.

Consider `CC(=O)O[C@@H]1[C@H](O)[C@H]2C(C)(C)C(=O)CC[C@]2(C)[C@H]2CC[C@]3(C)C(=CC[C@H]3c3ccoc3)[C@]12C`, for which the IC50 with PC-3 [1] is 90 µM; in the assay with HeLa [2] it was 74 µM. The “growth inhibition (GI)” value in the assay on HeLa [3] and in the assay on PC-3 [4] was “Active” each time.

Regarding `CC(=O)O[C@@H]1[C@H](O)[C@H]2C(C)(C)C(=O)CC[C@]2(C)[C@H]2CC[C@]3(C)C(=CC[C@H]3[C@@H]3CC(=O)OC3=O)[C@]12C` (relative stereo), the “growth inhibition (GI)” value in the assay with HeLa [3] and in the assay with PC-3 [4] was “inactive” throughout.

With `COC(=O)C[C@H]1[C@]2(C)C3=C(C)[C@H](C4=COC(=O)C4O)C[C@@H]3O[C@@H]2[C@H](O)[C@@H]2[C@]1(C)C(=O)C=C[C@@]2(C)O` (stereo partly drawn), the outcome in assay [5] was inactive. Also, the “growth inhibition (GI)” value in the assay with HeLa [3] and in the assay on PC-3 [4] was “inactive” each time.

As for `CC(=O)O[C@@H]1[C@H](O)[C@H]2C(C)(C)C(=O)CC[C@]2(C)[C@H]2CC[C@]3(C)C(=CC[C@H]3C3=COC(=O)C3O)[C@]12C` (stereo partly drawn), the “growth inhibition (GI)” value in the assay on HeLa [3] and in the assay on PC-3 [4] was “inactive” throughout.

On to `COc1cc(/C=C/C(=O)OC[C@H]2O[C@@H](OC(C)(C)C(=O)O)[C@H](O)[C@@H](O)[C@@H]2O)cc(OC)c1O`, for which the “growth inhibition (GI)” value in the assay with HeLa [3] and in the assay with PC-3 [4] was “inactive” in each case.

Consider `CC(=O)O[C@@H]1C[C@H](OC(=O)C=C(C)C)[C@@]2(C)[C@H]3[C@@H](OC[C@]13C)[C@@H](O)[C@@]1(C)C3=CC[C@@H]([C@@H]4COC(=O)C4)[C@]3(C)CC[C@@H]12`, for which, in assay [5], the outcome was inactive. In addition, the “growth inhibition (GI)” value in the assay with HeLa [3] and in the assay on PC-3 [4] was “inactive” in each case.

Consider `CC(=O)O[C@@H]1[C@H](O)[C@H]2C(C)(C)C(=O)CC[C@]2(C)[C@H]2CC[C@]3(C)C(=CC[C@H]3[C@H]3COC(=O)C3)[C@]12C`, for which the “growth inhibition (GI)” value in the assay with HeLa [3] and in the assay with PC-3 [4] was “inactive” in each case.

On to `COC(=O)[C@H]1OC[C@]23[C@@H]1[C@](C)([C@]14O[C@@]1(C)[C@H]1C[C@@H]4O[C@@H]4OC=C[C@@]41O)[C@H](O)[C@@H]1OC[C@](C(=O)OC)([C@H](O)C[C@@H]2O)[C@H]13`, for which the “growth inhibition (GI)” value with HeLa [3] and with PC-3 [4] was “inactive” throughout.

As for `CC(=O)O[C@H]1C[C@@H](OC(C)=O)[C@@]2(C)CO[C@@H]3[C@@H](O)[C@@]4(C)C5=CC[C@@H](c6ccoc6)[C@]5(C)CC[C@@H]4[C@]1(C)[C@@H]32`, the IC50 in the assay with PC-3 [1] was 80 µM; in the assay on HeLa [2], 74 µM. Further, in assay [5], the Kd – broadly, the free concentration of one partner at which half of the binding sites on the other are occupied at equilibrium, for simple one-to-one binding – worked out at 0.049 µM. Also, the “growth inhibition (GI)” value with HeLa [3] and with PC-3 [4] was “Active” throughout.

As to `C/C=C(\C)C(=O)O[C@H]1C[C@@H](O)[C@@]2(C)CO[C@H]3[C@H]4O[C@@H]5C[C@@H](c6ccoc6)C(C)=C5[C@@]4(C)[C@H](CC(=O)OC)[C@]1(C)[C@@H]32` [DESACETYL SALANNIN], in assay [5], the Kd worked out at 0.033 µM. Also, the “growth inhibition (GI)” value in the assay with HeLa [3] and with PC-3 [4] was “inactive” throughout.

Regarding `CC(=O)O[C@@H]1[C@H](O)[C@H]2C(C)(C)C(=O)C=C[C@]2(C)[C@H]2CC[C@]3(C)C(=CC[C@H]3[C@@H]3CC(=O)OC3=O)[C@]12C` (relative stereo), the IC50 with PC-3 [1] was greater than 100 µM; in the assay on HeLa [2] it was 95 µM. Also, the “growth inhibition (GI)” value with HeLa [3] and with PC-3 [4] was “Active” throughout.

The record behind these values is ChEMBL document CHEMBL3120057, “Bioactive limonoids from the leaves of Azaridachta indica (Neem)” (J Nat Prod, 2014).
